KCNK9 inh: KCNK9 potassium channel inhibitors, primary screen, HEK293 cells, thallium flux. Potassium channel subfamily K member 9 (Homo sapiens), Q9NPC2. FluxOR thallium flux fluorescence; active compounds read low. B-score at 10 µM. 310,000 tested, 1.2% active. AID 488922, 2010;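 active = ratio B-score over 3 SD below the library mean, with starting fluorescence within 5 SD of its mean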;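 also: negative B-score means less thallium flux so channel inhibition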
KCNQ1 act: potentiators or activators of KCNQ1 channel, primary screen, cell-based, thallium flux, high-throughput; 310,000 tested, 0.35% active; Potassium voltage-gated channel subfamily KQT member 1 (Homo sapiens), P51787; B-score at 10 µM; CHO-K1 KCNQ1, thallium flux FluxOR fluorescence; active compounds read high;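 active = fluorescence ratio B-score, a plate-corrected score, at least three library SD, with initial intensity B-score within 5 SD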
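assay system = KCNQ1-transfected CHO-K1 cells | medium = assay buffer with matched DMSO | probe or stimulus = depolarizing K+/Tl+ stimulus, K2SO4 and Tl2SO4 each 12.5 mM in 5x stock | dosing = single dose | incubation = dye 90 min, compound 20 min, room temperature | detection = kinetic FluxOR fluorescence, 10 s baseline plus 110 s post-stimulus | evaluation = ratio B score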
hERG protect: hERG rescue from dofetilide block, primary screen, cell-based, CHO-hERG, FluxOR thallium flux, dofetilide IC70; dofetilide IC70 present; activation (rescue from dofetilide block), less the hit threshold, % at 10 µM; Voltage-gated inwardly rectifying potassium channel KCNH2 (Homo sapiens), Q12809; 310,000 tested, 0.51% active;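 active = activation above the mean of controls blocked by dofetilide plus 5 SD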;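 also: thallium influx through hERG after potassium depolarization seen as dye fluorescence rise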
KCNK3 block: human KCNK3 channel inhibitors, primary screen, CHO cells, FluxOR thallium flux, B-score; 340,000 tested, 0.84% active; Potassium channel subfamily K member 3 (Homo sapiens), O14649; FluxOR fluorescence; active compounds read low; AID 602410, 2012; B-score at 10 µM;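 active = B-score under library mean minus 4 SD, starting fluorescence ratio at most library mean plus 5 SD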;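 also: more negative B-score means stronger inhibition of thallium flux through KCNK3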
KCNQ1 block: inhibitors of human KCNQ1 channel, primary screen, cell-based, thallium flux, high-throughput. B-score at 10 µM. Potassium voltage-gated channel subfamily KQT member 1 (Homo sapiens), P51787. 310,000 tested, 1.3% active. CHO-K1 KCNQ1, FluxOR thallium flux fluorescence; active compounds read high;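 active = compounds whose thallium flux B-score, printed positive for inhibition, exceeds three library SD while starting fluorescence stays within three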;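 also: channel opened by potassium depolarization with thallium stimulus after 20 min compound exposure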
KCNK9 inh conf: KCNK9 potassium channel inhibitors, confirmation, HEK293 cells, thallium flux, duplicate; inhibition, % at 10 µM; shares compounds with KCNK9 inh; 4,900 tested, 43% active; AID 492992, 2010; FluxOR thallium flux fluorescence;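 active = thallium signal inhibited by more than 5 SD of the compound-free buffer control wells, on both duplicate plates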;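 also: 0% = assay buffer control wells without compound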
Kir21 sel: mouse Kir2.1 channel inhibition, confirmation, selectivity assay for KCNK9 modulator project, cell-based, HEK293, thallium flux; shares compounds with KCNK9 inh; Kir2.1 cells, FluxOR thallium flux fluorescence; inhibition, % at 10 µM; 4,900 tested, 4% active; AID 492993, 2010;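 active = thallium signal drop more than 5 SD beyond the mean of the no-compound control wells, seen in both duplicate plates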;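 also: signal is fluorescence rise after thallium addition divided by baseline fluorescence; plate controls were assay buffer only for no effect and full block by chlorpromazine control for full effect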
Target sequence (P35561 whole entry, looked up): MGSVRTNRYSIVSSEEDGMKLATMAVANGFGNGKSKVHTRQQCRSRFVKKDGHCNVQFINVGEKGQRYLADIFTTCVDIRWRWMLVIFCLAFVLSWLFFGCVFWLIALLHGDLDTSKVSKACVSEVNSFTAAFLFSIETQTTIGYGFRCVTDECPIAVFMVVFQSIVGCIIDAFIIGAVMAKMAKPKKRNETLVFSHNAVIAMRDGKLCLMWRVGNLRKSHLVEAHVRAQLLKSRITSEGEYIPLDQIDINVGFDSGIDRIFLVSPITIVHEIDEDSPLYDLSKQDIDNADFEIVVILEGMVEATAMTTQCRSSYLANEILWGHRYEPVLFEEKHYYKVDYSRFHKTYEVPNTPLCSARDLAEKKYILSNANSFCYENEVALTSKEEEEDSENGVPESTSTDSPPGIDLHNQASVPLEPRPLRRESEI
HEK293 Tl ctr: thallium flux in non-induced HEK293 cells, confirmation, counter-screen for KCNK9 inhibitor project, cell-based, second counter screen, non-induced KCNK9-HEK293; inhibition, % at 10 µM; AID 492997, 2010; FluxOR thallium flux; shares compounds with KCNK9 inh; 4,900 tested, 40% active;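 active = thallium signal drop beyond 5 SD of the untreated control mean, on both duplicate plates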;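 also: plate controls were buffer only IC0 wells for no effect and SID17386958 at its maximal inhibitory level for full effect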
* marks the source's active call; other numbers are inactive results. Rows were chosen to be rich in hits. Some 3.1% of all compounds tested hit in one or more screens of this group.

What do the screens show for `O=C(COC(=O)c1ccc(Br)o1)Nc1ccc(N2CCOCC2)cc1`?
KCNK3 block: inactive

How did CC(C)C(NC(=O)c1ccc(C(C)(C)C)cc1)C(=O)NCC1(N(C)C)CCCCC1 (configuration not stated) do in these assays?
KCNK9 inh: inactive; KCNQ1 act: inactive; hERG protect: -5.0; KCNK3 block: inactive; KCNQ1 block: inactive

Results for Clc1cccc(CN2CCCCCC2)c1 ?
KCNK9 inh: inactive; KCNQ1 act: inactive; hERG protect: -5.3; KCNK3 block: inactive; KCNQ1 block: inactive

How did Cc1[nH]c2ccccc2c1CCN(Cc1cccs1)C(=S)Nc1ccccc1 do in these assays?
KCNK9 inh: -8.18*; KCNQ1 act: inactive; hERG protect: -7.5; KCNK3 block: inactive; KCNQ1 block: inactive; KCNK9 inh conf: 33.5%*; Kir21 sel: inactive; HEK293 Tl ctr: 31.0%*

How did CC(C)NC(=O)c1ccc2c(c1)N(CC(=O)N1CCCCC1)C(=O)C(C)(C)O2 do in these assays?
KCNK9 inh: inactive; KCNQ1 act: inactive; hERG protect: -6.1; KCNK3 block: inactive; KCNQ1 block: inactive

How did Cc1ccc(-c2nc(CSc3nc4ccccc4c(=O)n3C)cs2)cc1 do in these assays?
KCNK9 inh: inactive; KCNQ1 act: inactive; hERG protect: -6.8; KCNK3 block: inactive; KCNQ1 block: inactive

What do the screens show for `COc1cccc(N=Nc2ccc(O)c3ncccc23)c1`?
KCNK9 inh: inactive; KCNQ1 act: inactive; hERG protect: 15.6*; KCNK3 block: inactive; KCNQ1 block: inactive; KCNK9 inh conf: inactive; Kir21 sel: inactive; HEK293 Tl ctr: inactive

What do the screens show for `CCCN1C(=O)c2cc(C(=O)O)ccc2C1O` (configuration not stated)?
KCNK9 inh: inactive; KCNQ1 act: inactive; hERG protect: -6.5; KCNK3 block: inactive; KCNQ1 block: inactive

How did CCCN(CCC)CCCNC(=O)C1CCC(CNS(=O)(=O)c2cccc3nsnc23)CC1 (configuration not stated) do in these assays?
KCNK9 inh: inactive; KCNQ1 act: inactive; hERG protect: -6.6; KCNK3 block: inactive; KCNQ1 block: inactive

How did CC1CCc2c(sc(NS(=O)(=O)c3ccccc3)c2C(=O)OC(C)C)C1 (configuration not stated) do in these assays?
KCNK9 inh: inactive; KCNQ1 act: 26*; hERG protect: 4.4; KCNK3 block: inactive; KCNQ1 block: inactive; KCNK9 inh conf: inactive; Kir21 sel: inactive; HEK293 Tl ctr: inactive

What do the screens show for `COc1ccc(NC(=O)CN(C)Cc2cccs2)cc1Cl`?
KCNK9 inh: -12.8*; KCNQ1 act: inactive; hERG protect: -11.8; KCNK3 block: -11.3*; KCNQ1 block: inactive; KCNK9 inh conf: 32.5%*; Kir21 sel: inactive; HEK293 Tl ctr: 33.0%*

What do the screens show for `Cc1sc2nc(C3CC3)nc(N3CCN(S(=O)(=O)c4ccc(F)cc4)CC3)c2c1C`?
KCNK9 inh: inactive; KCNQ1 act: inactive; hERG protect: -13.7; KCNK3 block: inactive; KCNQ1 block: inactive

What do the screens show for `O=C(CCCc1c[nH]c2ccccc12)N[C@@H](Cc1c[nH]c2ccccc12)C(=O)O`?
KCNK9 inh: inactive; KCNQ1 act: inactive; hERG protect: -2.7; KCNK3 block: inactive; KCNQ1 block: inactive

How did COc1ccc(CS(=O)(=O)c2ncn[nH]2)cc1 do in these assays?
KCNK9 inh: inactive; KCNQ1 act: inactive; hERG protect: -5.1; KCNK3 block: inactive; KCNQ1 block: inactive

How did c1ccc(C2Oc3ccccc3C3CC(c4cccs4)=NN32)cc1 (configuration not stated) do in these assays?
KCNK9 inh: inactive; KCNQ1 act: inactive; hERG protect: -3.8; KCNK3 block: inactive; KCNQ1 block: inactive

What do the screens show for `Cc1ccc(S(=O)(=O)NCc2cccnc2)cc1C(=O)NC1CCCCC1`?
KCNK9 inh: inactive; KCNQ1 act: inactive; hERG protect: -3.0; KCNK3 block: inactive; KCNQ1 block: inactive

What do the screens show for `COc1ccc(OC)c(NC(=O)C(Sc2ccccc2)c2ccccc2)c1` (configuration not stated)?
KCNK9 inh: -10.9*; KCNQ1 act: inactive; hERG protect: -8.0; KCNK3 block: inactive; KCNQ1 block: inactive; KCNK9 inh conf: 57.5%*; Kir21 sel: inactive; HEK293 Tl ctr: 45.5%*

What do the screens show for `COc1cc2c(cc1OC)-c1nnc(-c3ccco3)n1C1(CCCC1)C2`?
KCNK9 inh: -12.6*; KCNQ1 act: inactive; hERG protect: -8.4; KCNK3 block: inactive; KCNQ1 block: inactive; KCNK9 inh conf: 46.5%*; Kir21 sel: inactive; HEK293 Tl ctr: 28.5%*

How did COC(=O)c1cn(NC(=O)CC2CCCCC2)c(=O)c2ccccc12 do in these assays?
KCNK9 inh: inactive; KCNQ1 act: inactive; hERG protect: -3.4; KCNK3 block: inactive; KCNQ1 block: inactive

Results for COCCN1C(=O)Cc2c1nc(N)c1c(N)nc(N3CCN(c4ccc(F)cc4)CC3)c(C#N)c21 ?
KCNK9 inh: inactive; KCNQ1 act: inactive; hERG protect: -14.9; KCNK3 block: inactive; KCNQ1 block: inactive

Results for O=C(Cc1coc2ccc3ccccc3c12)NCc1ccccc1 ?
KCNK9 inh: inactive; KCNQ1 act: inactive; hERG protect: -11.4; KCNK3 block: inactive; KCNQ1 block: inactive

High-throughput results deposited in PubChem by Johns Hopkins Ion Channel Center.
